# From PubChem BioAssay
# CSN deneddyl inh: inhibitors of CSN-mediated cullin deneddylation, primary screen, biochemical, fluorescence polarization, uHTS. actives 0.38% (n = 360,000). COP9 signalosome complex subunit 5 (Homo sapiens), Q92905. AID 651999, 2013. Purified CSN, SCF-Nedd8-OG deneddylation. inhibition, % at 12.5 µM;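 active = pattern-corrected inhibition above about 35%, with an unprinted fluorescence ratio check between 0.5 and 1.5, limit read from the data, passing the limit was not always enough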
#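 Assay system: HEK293T-derived human Csn5 enzyme; quantity: 0.24 nM enzyme; medium: Tris/NaCl/DTT buffer, pH 7.5; also added: substrate SCFSkp2-Nedd8OG, 10 nM; doses: 12.5 µM compound; schedule: 90 min reaction at room temperature; signal: FP; read-out: % inhibition of substrate cleavage by Csn5; benchmarks: substrate-only high control, full reaction low control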
# PP1 counter: PP1-alpha phosphatase inhibitors, primary screen, counter-screen for PP5 inhibitor project, biochemical, fluorescence, OMFP substrate, single point. purified PP1alpha. inhibition, % at 6.7 µM. actives 0.9% (n = 320,000);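 active = inhibition above the mean inhibition of all tested compounds plus 3 SD, computed separately for each screening campaign, cut at about 15% in these data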
# HNF4A DNA FP: change in binding of human HNF4A to DNA, primary screen, biochemical, fluorescence polarization, FITC-DNA. Hepatocyte nuclear factor 4-alpha (Homo sapiens), P41235. 1 h. activity change, % at 10 µM. actives 0.3% (n = 360,000). AID 1224865, 2016; in the data active = activity change above about 30%, passing the limit was not always enough
# Target sequence (P41235 whole entry, looked up): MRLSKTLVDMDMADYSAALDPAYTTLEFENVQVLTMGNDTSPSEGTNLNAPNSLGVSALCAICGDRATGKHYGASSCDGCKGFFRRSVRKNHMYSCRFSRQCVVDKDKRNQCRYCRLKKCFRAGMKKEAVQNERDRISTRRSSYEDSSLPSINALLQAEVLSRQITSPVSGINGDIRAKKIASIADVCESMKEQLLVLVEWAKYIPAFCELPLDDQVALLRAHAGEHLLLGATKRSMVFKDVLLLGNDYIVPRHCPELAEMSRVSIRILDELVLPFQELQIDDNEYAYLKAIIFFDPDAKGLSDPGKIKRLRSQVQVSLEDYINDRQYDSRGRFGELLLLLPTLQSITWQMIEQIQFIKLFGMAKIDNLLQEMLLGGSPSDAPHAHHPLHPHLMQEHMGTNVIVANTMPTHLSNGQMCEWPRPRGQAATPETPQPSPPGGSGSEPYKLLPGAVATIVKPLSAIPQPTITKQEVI
# Rpn11 inh: Rpn11 (PSMD14) deubiquitinase inhibitors, primary screen, biochemical, fluorescence polarization, uHTS | 26S proteasome non-ATPase regulatory subunit 14 (Homo sapiens), O00487 | human 26S proteasome, Ub4-pepOG fluorescence polarization; 20S core pre-blocked with epoxomicin | inhibition, % at 20 µM | actives 0.59% (n = 360,000) | AID 588493, 2011;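 active = inhibition at 20 µM, scaled to each plate's controls, above about 33%, limit read from the data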
# NadD inh: inhibitors of S. aureus NadD, primary screen, biochemical, colorimetric, uHTS; Nicotinate-nucleotide adenylyltransferase NadD (Staphylococcus aureus N315); AID 602399, 2012; actives 0.78% (n = 360,000); inhibition, % at 20 µM; purified NadD enzyme, colorimetric absorbance read-out; in the data active = inhibition above about 26%
# TPT1 inhibitor: Candida albicans TPT1 enzyme inhibitors, primary screen, biochemical, fluorescence polarization. AID 1962, 2009. inhibition, % at 5 µM. tRNA 2'-phosphotransferase TPT1 (Candida albicans SC5314). actives 0.81% (n = 300,000). recombinant caTPT1, FP RNA substrate dephosphorylation;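 active = inhibition above the mean of all tested compounds plus 3 SD, set per screening campaign, cut at about 24% in these data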
# Numbers stand for hits; . = inactive; / = not tested or not shown. Hits are enriched below; roughly 2.7% of the tested compounds scored in any of these assays.
SMILES,CSN deneddyl inh,PP1 counter,HNF4A DNA FP,Rpn11 inh,NadD inh,TPT1 inhibitor
Cn1ccc2c(N(Cc3ccccc3)Cc3ccccc3)cc3c(c21)C1CCC3O1 (centres undefined),84,/,.,.,.,/
COc1ccc(S(=O)(=O)N2CC=C(c3ccccc3)CC2)cc1OC,.,/,.,.,.,/
CCOC(=O)C1C(=O)NC(SCC(=O)Nc2nccs2)=C(C#N)C1c1ccccc1OCC (centres undefined),.,.,.,61,.,.
O=C1N=c2ccccc2=C1c1sc(Nc2ccc(O)cc2)nc1O,.,/,.,.,33,/
CCOC(=O)c1c(CSc2ccccc2)n(C)c2cc(Br)c(OCC(O)CNC(CO)(CO)CO)cc12 (centres undefined),71,.,.,.,.,.
Cc1ccc2c(c1C)OC(=O)CC2c1ccccc1 (centres undefined),.,.,.,.,.,.
O=C(CC(=O)c1ccccc1)Nc1ccc(Cl)cc1,.,.,42,.,.,.
Cc1cccc(NC(=O)c2nc[nH]c2C(=O)NCc2ccccc2)c1,.,.,.,.,.,/
CN(C(=O)CCc1nc2ccccc2c(=O)[nH]1)C1CCS(=O)(=O)C1 (centres undefined),.,.,.,.,.,/
O=C1CCCCC1CCc1ccncc1 (centres undefined),.,/,.,.,.,/
c1coc(-c2nnc3sc(Cc4cccs4)nn23)c1,35,.,.,.,.,.
CN(Cc1ccccc1)c1cc2c(c3c1ccn3C)C1CCC2O1 (centres undefined),.,/,.,.,.,/
COC(=O)C1=C(C)NC(=O)/C1=C\c1cc(C)n(-c2cc(C)cc(C)c2)c1C,.,.,.,.,32,.
CC(=O)NC(c1cccs1)c1cc([N+](=O)[O-])c2cccnc2c1O (centres undefined),.,.,.,40,.,.
Cc1ccc(C2=C/C(=C/c3cccs3)C(=O)O2)cc1,49,.,.,/,.,.
C=CC(=O)Nc1cccc(Oc2ccnc3[nH]ccc23)c1,122,/,.,95,59,/
O=C(N/N=C/c1ccco1)c1cc(-c2ccccc2)nc2ccccc12,.,.,.,.,.,.
COC(=O)N/N=C(\C)c1ccc(-n2ccnc2)cc1,.,.,.,.,.,.
Cc1onc(-c2ccccc2)c1C(=O)Nc1ccc(S(=O)(=O)N2CCOCC2)cc1,.,.,.,.,.,.
CCOC(=O)C1=CC[C@@H](c2ccccc2)N(S(=O)(=O)c2ccc(C)cc2)[C@@H]1C#N,.,/,.,/,/,/
COc1ccc(OC)c(Nc2nc3nonc3nc2N2CCCCC2)c1,.,.,40,/,.,.
Oc1c(C(c2cccs2)N2CCN(c3ccccc3)CC2)ccc2cccnc12 (centres undefined),/,19,/,/,/,.
Cc1ccc(S(=O)(=O)Nc2ccccc2-c2ccccc2NS(=O)(=O)c2ccc(C)cc2)cc1,.,.,.,.,.,.
Cc1cc(=O)oc2cc(OCC(=O)Nc3ccccc3C(N)=O)c(Cl)cc12,.,.,.,.,.,.
Cc1ccc(-c2cc(C(=O)N/N=C/C=C/c3ccccc3)n[nH]2)s1,.,15,.,.,.,.
O=C1c2ccccc2C(O)(c2ccccc2)N1c1ccncc1 (centres undefined),.,16,.,.,.,.
Cc1ccc(NC(=O)c2ccc(Cl)c(NC(=O)c3cccs3)c2)cc1,.,.,.,.,.,.
CC(=O)N1CCN(S(=O)(=O)c2ccc(S(=O)(=O)NCC(C)C)cc2)CC1,.,16,.,.,.,.
COc1ccc(-c2cnc3c(NC(C)=O)cc(-c4ccsc4)cn23)cc1OC,.,/,.,54,.,/
Cc1ccc(OCC(=O)Nc2cc(NC(=O)COc3ccc(C)c(C)c3)cc(C(=O)O)c2)cc1C,.,16,.,.,.,.
